Assay results taken from ChEMBL document CHEMBL4477242, “Synthesis, structure and antimicrobial evaluation of a new gossypol triazole conjugates functionalized with aliphatic chains and benzyloxy groups” (2016).
Values after ≈ are worked out from the molar mass of the structure shown.

Tests used:
[1] = tested on: Fusarium oxysporum f. sp. lycopersici; assay: Antifungal activity against Fusarium oxysporum f. sp. lycopersici after 18 hrs by serial microdilution assay; assay type: functional
How it was run: (§1)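 Fungal strains tested by MIC determination, with miconazole run as the reference antifungal. The two Fusarium oxysporum formae speciales are isolates from plants (cabbage and tomatoes).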

[2] = Antifungal activity against Fusarium oxysporum f. sp. betae after 18 hrs by serial microdilution assay; assay type: functional; how it was run: as §1
Aspergillus brasiliensis = assay: Antifungal activity against Aspergillus brasiliensis ATCC 16404 after 18 hrs by serial microdilution assay; assay type: functional; conditions: ATCC 16404, 18 h; how it was run: as §1
Aspergillus fumigatus = assay: Antifungal activity against Aspergillus fumigatus ATCC 204305 after 18 hrs by serial microdilution assay; assay type: functional; conditions: ATCC 204305, 18 h; how it was run: as §1
[3] = tested on: Trichophyton mentagrophytes; assay: Antifungal activity against Trichophyton mentagrophytes ATCC 9533 after 18 hrs by serial microdilution assay; assay type: functional; conditions: ATCC 9533, 18 h; how it was run: as §1
Rhizopus stolonifer [4] = assay: Antifungal activity against Rhizopus stolonifer ATCC 56227b after 18 hrs by serial microdilution assay; assay type: functional; how it was run: as §1
Fusarium acuminatum = assay: Antifungal activity against Fusarium acuminatum ATCC 46651 after 18 hrs by serial microdilution assay; assay type: functional; conditions: ATCC 46651, 18 h; how it was run: as §1
Staphylococcus aureus [5] = assay: Antibacterial activity against Staphylococcus aureus ATCC 25923 after 18 hrs by serial microdilution assay; assay type: functional; conditions: ATCC 25923, 18 h
Staphylococcus aureus [6] = assay: Antibacterial activity against Staphylococcus aureus ATCC 6538 after 18 hrs by serial microdilution assay; assay type: functional; conditions: ATCC 6538, 18 h
Staphylococcus aureus [7] = assay: Antibacterial activity against methicillin-resistant Staphylococcus aureus 1 after 18 hrs by serial microdilution assay; assay type: functional; conditions: Staphylococcus aureus, 1, 18 h
Staphylococcus aureus [8] = assay: Antibacterial activity against methicillin-resistant Staphylococcus aureus 2 after 18 hrs by serial microdilution assay; assay type: functional; conditions: Staphylococcus aureus, 2, 18 h
[9] = tested on: Staphylococcus epidermidis; assay: Antibacterial activity against Staphylococcus epidermidis ATCC 12228 after 18 hrs by serial microdilution assay; assay type: functional; conditions: ATCC 12228, 18 h
[10] = tested on: Staphylococcus epidermidis; assay: Antibacterial activity against Staphylococcus epidermidis ATCC 49134 after 18 hrs by serial microdilution assay; assay type: functional; conditions: ATCC 49134, 18 h
Streptococcus pneumoniae = assay: Antibacterial activity against Streptococcus pneumoniae ATCC 49619 after 18 hrs by serial microdilution assay; assay type: functional; conditions: ATCC 49619, 18 h
Micrococcus luteus = assay: Antibacterial activity against Micrococcus luteus ATCC 10240 after 18 hrs by serial microdilution assay; assay type: functional; conditions: ATCC 10240, 18 h
Bacillus subtilis = assay: Antibacterial activity against Bacillus subtilis […] after 18 hrs by serial microdilution assay; assay type: functional
Rhizopus stolonifer [11] = assay: Reduction in ergosterol content in Rhizopus stolonifer ATCC 56227 assessed per gram of dry fungi mass at 256 microg/ml incubated for 24 hrs measured after 24 to 96 hrs by HPLC analysis; assay type: functional
How it was run: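 Ergosterol was quantified by HPLC in derivatized fungal material from treated cultures, using the peak area at a retention time of 8.26 min. Results are expressed as mg ergosterol per 1 g of dry fungal mass. Content was followed over incubation time, up to 96 h.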

Rhizopus stolonifer [12] = assay: Reduction in ergosterol content in Rhizopus stolonifer ATCC 56227 at 256 microg/ml by HPLC analysis; assay type: functional, organism-based; conditions: TDE = time-dependent effect
How it was run: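 Treated fungal material was derivatised and its ergosterol measured by HPLC from the area of the ergosterol peak at Rt 8.26 min. Content is expressed as mg per 1 g dry fungal mass and followed over incubation time up to 96 h.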

| Structure (SMILES) | MIC [1] | MIC [2] | MIC (Aspergillus brasiliensis) | MIC (Aspergillus fumigatus) | MIC [3] | MIC (Rhizopus stolonifer [4]) | MIC (Fusarium acuminatum) | MIC (Staphylococcus aureus [5]) | MIC (Staphylococcus aureus [6]) | MIC (Staphylococcus aureus [7]) | MIC (Staphylococcus aureus [8]) | MIC [9] | MIC [10] | MIC (Streptococcus pneumoniae) | MIC (Micrococcus luteus) | MIC (Bacillus subtilis) | Activity (Rhizopus stolonifer [11]) | Activity (Rhizopus stolonifer [12]) |
| --- | --- | --- | --- | --- | --- | --- | --- | --- | --- | --- | --- | --- | --- | --- | --- | --- | --- | --- |
| Clc1ccc(COC(Cn2ccnc2)c2ccc(Cl)cc2Cl)c(Cl)c1 (stereo unspecified) [MICONAZOLE] | 16 µg/mL (≈ 38.4 µM) | 16 µg/mL (≈ 38.4 µM) | – | – | – | – | – | – | – | – | – | – | – | – | – | – | – | – |
| CCCCCc1cn(CCCN/C=C2\C(=O)C(O)=C(C(C)C)c3cc(C)c(-c4c(C)cc5c(c4O)/C(=C/NCCCn4cc(CCCCC)nn4)C(=O)C(O)=C5C(C)C)c(O)c32)nn1 | 64 µg/mL (≈ 73.1 µM) | 64 µg/mL (≈ 73.1 µM) | 256 µg/mL (≈ 293 µM) | 256 µg/mL (≈ 293 µM) | 256 µg/mL (≈ 293 µM) | 128 µg/mL (≈ 146 µM) | 256 µg/mL (≈ 293 µM) | > 256 µg/mL | > 256 µg/mL | > 256 µg/mL | > 256 µg/mL | > 256 µg/mL | > 256 µg/mL | > 256 µg/mL | > 256 µg/mL | > 256 µg/mL | – | – |
| Cc1cc2c(c(O)c1-c1c(C)cc3c(c1O)/C(=C/NCCn1cc(COCc4ccccc4)nn1)C(=O)C(O)=C3C(C)C)/C(=C/NCCn1cc(COCc3ccccc3)nn1)C(=O)C(O)=C2C(C)C | 16 µg/mL (≈ 16.9 µM) | 16 µg/mL (≈ 16.9 µM) | 128 µg/mL (≈ 135 µM) | 256 µg/mL (≈ 270 µM) | 256 µg/mL (≈ 270 µM) | 64 µg/mL (≈ 67.6 µM) | 128 µg/mL (≈ 135 µM) | > 256 µg/mL | > 256 µg/mL | > 256 µg/mL | > 256 µg/mL | > 256 µg/mL | > 256 µg/mL | > 256 µg/mL | > 256 µg/mL | > 256 µg/mL | 1 mg | Tde |
| CCCCc1cn(CCN/C=C2\C(=O)C(O)=C(C(C)C)c3cc(C)c(-c4c(C)cc5c(c4O)/C(=C/NCCn4cc(CCCC)nn4)C(=O)C(O)=C5C(C)C)c(O)c32)nn1 | 64 µg/mL (≈ 78.1 µM) | 64 µg/mL (≈ 78.1 µM) | 256 µg/mL (≈ 313 µM) | 256 µg/mL (≈ 313 µM) | 256 µg/mL (≈ 313 µM) | 128 µg/mL (≈ 156 µM) | 256 µg/mL (≈ 313 µM) | > 256 µg/mL | > 256 µg/mL | > 256 µg/mL | > 256 µg/mL | > 256 µg/mL | > 256 µg/mL | > 256 µg/mL | > 256 µg/mL | > 256 µg/mL | – | – |
| CCCc1cn(CCCN/C=C2\C(=O)C(O)=C(C(C)C)c3cc(C)c(-c4c(C)cc5c(c4O)/C(=C/NCCCn4cc(CCC)nn4)C(=O)C(O)=C5C(C)C)c(O)c32)nn1 | 64 µg/mL (≈ 78.1 µM) | 64 µg/mL (≈ 78.1 µM) | – | – | – | – | – | – | – | – | – | – | – | – | – | – | – | – |
| CCCc1cn(CCN/C=C2\C(=O)C(O)=C(C(C)C)c3cc(C)c(-c4c(C)cc5c(c4O)/C(=C/NCCn4cc(CCC)nn4)C(=O)C(O)=C5C(C)C)c(O)c32)nn1 | 64 µg/mL (≈ 80.9 µM) | 64 µg/mL (≈ 80.9 µM) | 256 µg/mL (≈ 324 µM) | 256 µg/mL (≈ 324 µM) | 256 µg/mL (≈ 324 µM) | 128 µg/mL (≈ 162 µM) | 256 µg/mL (≈ 324 µM) | 256 µg/mL (≈ 324 µM) | 256 µg/mL (≈ 324 µM) | > 256 µg/mL | > 256 µg/mL | 256 µg/mL (≈ 324 µM) | 256 µg/mL (≈ 324 µM) | 256 µg/mL (≈ 324 µM) | > 256 µg/mL | > 256 µg/mL | – | – |
| Cc1cc2c(C(C)C)c(O)c(O)c(C=O)c2c(O)c1-c1c(C)cc2c(C(C)C)c(O)c(O)c(C=O)c2c1O [GOSSYPOL] | 32 µg/mL (≈ 61.7 µM) | 32 µg/mL (≈ 61.7 µM) | 256 µg/mL (≈ 494 µM) | 256 µg/mL (≈ 494 µM) | 128 µg/mL (≈ 247 µM) | 128 µg/mL (≈ 247 µM) | 128 µg/mL (≈ 247 µM) | 16 µg/mL (≈ 30.9 µM) | 16 µg/mL (≈ 30.9 µM) | 16 µg/mL (≈ 30.9 µM) | 16 µg/mL (≈ 30.9 µM) | 16 µg/mL (≈ 30.9 µM) | 16 µg/mL (≈ 30.9 µM) | 16 µg/mL (≈ 30.9 µM) | 32 µg/mL (≈ 61.7 µM) | 16 µg/mL (≈ 30.9 µM) | – | Tde |
| Cc1cc2c(c(O)c1-c1c(C)cc3c(c1O)/C(=C/NCCCn1cc(COCc4ccccc4)nn1)C(=O)C(O)=C3C(C)C)/C(=C/NCCCn1cc(COCc3ccccc3)nn1)C(=O)C(O)=C2C(C)C | 16 µg/mL (≈ 16.4 µM) | 16 µg/mL (≈ 16.4 µM) | – | – | – | – | – | – | – | – | – | – | – | – | – | – | – | – |
| CCCCc1cn(CCCN/C=C2\C(=O)C(O)=C(C(C)C)c3cc(C)c(-c4c(C)cc5c(c4O)/C(=C/NCCCn4cc(CCCC)nn4)C(=O)C(O)=C5C(C)C)c(O)c32)nn1 | 64 µg/mL (≈ 75.6 µM) | 64 µg/mL (≈ 75.6 µM) | 256 µg/mL (≈ 302 µM) | 256 µg/mL (≈ 302 µM) | 256 µg/mL (≈ 302 µM) | 128 µg/mL (≈ 151 µM) | 256 µg/mL (≈ 302 µM) | > 256 µg/mL | > 256 µg/mL | > 256 µg/mL | > 256 µg/mL | > 256 µg/mL | > 256 µg/mL | > 256 µg/mL | > 256 µg/mL | > 256 µg/mL | – | – |
| CCCCCc1cn(CCN/C=C2\C(=O)C(O)=C(C(C)C)c3cc(C)c(-c4c(C)cc5c(c4O)/C(=C/NCCn4cc(CCCCC)nn4)C(=O)C(O)=C5C(C)C)c(O)c32)nn1 | 64 µg/mL (≈ 75.6 µM) | 64 µg/mL (≈ 75.6 µM) | 256 µg/mL (≈ 302 µM) | 256 µg/mL (≈ 302 µM) | 256 µg/mL (≈ 302 µM) | 128 µg/mL (≈ 151 µM) | 256 µg/mL (≈ 302 µM) | > 256 µg/mL | > 256 µg/mL | > 256 µg/mL | > 256 µg/mL | > 256 µg/mL | > 256 µg/mL | > 256 µg/mL | > 256 µg/mL | > 256 µg/mL | – | – |
